# ChEMBL document CHEMBL2331366, “Bioactive indole alkaloids and phenyl ether derivatives from a marine-derived Aspergillus sp. Fungus” (J Nat Prod, 2013)
# Activity calls are given as the source filed them. The rule behind the calls is not given here.
# Tests used:
# [1] = tested on: HL-60; experiment: Cytotoxicity against human HL60 cells assessed as inhibition of cell viability by MTT assay; type: functional, cell-based
# [2] = tested on: Staphylococcus epidermidis; experiment: Antibacterial activity against Staphylococcus epidermidis ATCC 12228 assessed as growth inhibition; type: functional
# Procedure, shortened: (§1)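 In vitro antibacterial test against each listed strain. Activity is reported as MIC (μM), with ciprofloxacin as the positive control.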
# [3] = tested on: Staphylococcus aureus; experiment: Antibacterial activity against Staphylococcus aureus ATCC 27154 assessed as growth inhibition; type: functional; procedure, shortened: as §1
# [4] = tested on: Vibrio anguillarum; experiment: Antibacterial activity against Vibrio anguillarum ATCC 19019 assessed as growth inhibition; type: functional; procedure, shortened: as §1
# [5] = tested on: K562; experiment: Cytotoxicity against human K562 cells assessed as inhibition of cell viability by MTT assay; type: functional, cell-based
# [6] = tested on: Pseudomonas putida; experiment: Antibacterial activity against Pseudomonas putida ATCC 17848 assessed as growth inhibition; type: functional; procedure, shortened: as §1
# [7] = tested on: Vibrio parahaemolyticus; experiment: Antibacterial activity against Vibrio parahaemolyticus ATCC 17802 assessed as growth inhibition; type: functional; procedure, shortened: as §1
# [8] = tested on: Staphylococcus epidermidis; experiment: Ratio of ciprofloxacin MIC to compound MIC for Staphylococcus epidermidis ATCC 12228; type: functional
# [9] = tested on: Micrococcus; experiment: Antibacterial activity against Micrococcus tetragenus ATCC 13623 assessed as growth inhibition; type: functional, organism-based; procedure, shortened: as §1
# [10] = tested on: Bacillus cereus; experiment: Antibacterial activity against Bacillus cereus ACCC 11077 assessed as growth inhibition; type: functional, organism-based; procedure, shortened: as §1
# [11] = tested on: Escherichia coli; experiment: Antibacterial activity against Escherichia coli ATCC 25922 assessed as growth inhibition; type: functional, organism-based; procedure, shortened: as §1
SMILES,MIC [2],MIC [3],MIC [4],MIC [6],IC50 [1],IC50 [5],MIC [7],Ratio [8],growth inhibition (GI) [9],growth inhibition (GI) [2],growth inhibition (GI) [3],growth inhibition (GI) [4],growth inhibition (GI) [6],growth inhibition (GI) [7],growth inhibition (GI) [10],growth inhibition (GI) [11]
COc1cc(C)cc(Oc2cc(C)cc(OC)c2O)c1O,> 100 µM,100 µM,100 µM,> 100 µM,> 10 µM,> 10 µM,> 100 µM,,,,,,,,,
COC(=O)c1c(C)c(Br)c(Oc2c(Br)c(C)c(Br)c(O)c2Br)c(Br)c1O,100 µM,100 µM,9.23 µM,> 100 µM,,,> 100 µM,,,,,,,,,
Cc1c(Br)c(O)c(Br)c(Oc2c(Br)c(C)c(Br)c(O)c2Br)c1Br,0.556 µM,1.11 µM,1.11 µM,1.11 µM,,,1.11 µM,5,,,,,,,,
C=CC(C)(C)[C@]1(C[C@@H]2NC(=O)[C@@]3(OC)CCCN3C2=O)C(=O)Nc2c1ccc1c2C=CC(C)(C)O1,,,,,> 10 µM,> 10 µM,,,inactive,inactive,inactive,inactive,inactive,inactive,inactive,inactive
C=CC(C)(C)[C@]1(C[C@@H]2NC(=O)[C@@]3(O)CCCN3C2=O)C(=O)Nc2c1ccc1c2C=CC(C)(C)O1,,,,,> 10 µM,> 10 µM,,,inactive,inactive,inactive,inactive,inactive,inactive,inactive,inactive
O=C(O)c1cn(C2CC2)c2cc(N3CCNCC3)c(F)cc2c1=O [CIPROFLOXACIN],,0.78 µM,0.0975 µM,0.195 µM,,,0.195 µM,,,,,,,,,
Cc1cc(O)cc(Oc2cc(C)cc(O)c2O)c1 [CORDYOL C],100 µM,100 µM,100 µM,100 µM,> 10 µM,> 10 µM,100 µM,,,,,,,,,
C=CC(C)(C)[C@]1(C[C@@H]2NC(=O)C3=CCCN3C2=O)C(=O)Nc2c1ccc1c2C=CC(C)(C)O1 [DEHYDRONOTOAMIDE C],,,,,> 10 µM,> 10 µM,,,inactive,inactive,inactive,inactive,inactive,inactive,inactive,inactive
CC1(C)C=Cc2c(ccc3c2NC(=O)[C@@]32C[C@@]34NC(=O)[C@]5(CCCN5C3=O)C[C@H]4C2(C)C)O1 [NOTOAMIDE B],,,,,> 10 µM,> 10 µM,,,inactive,inactive,inactive,inactive,inactive,inactive,inactive,inactive
C=CC(C)(C)[C@]1(C[C@@H]2NC(=O)[C@@H]3CCCN3C2=O)C(=O)Nc2c1ccc1c2C=CC(C)(C)O1 [NOTOAMIDE C],,,,,> 10 µM,> 10 µM,,,inactive,inactive,inactive,inactive,inactive,inactive,inactive,inactive
C=CC(C)(C)[C@]1(C[C@@H]2NC(=O)[C@]3(O)CCCN3C2=O)C(=O)Nc2c1ccc1c2C=CC(C)(C)O1 [NOTOAMIDE M],,,,,> 10 µM,> 10 µM,,,inactive,inactive,inactive,inactive,inactive,inactive,inactive,inactive
C=CC(C)(C)[C@]1(C[C@@H]2NC(=O)[C@]3(OC)CCCN3C2=O)C(=O)Nc2c1ccc1c2C=CC(C)(C)O1 [NOTOAMIDE Q],,,,,> 10 µM,> 10 µM,,,inactive,inactive,inactive,inactive,inactive,inactive,inactive,inactive
CC1(C)C=Cc2c(ccc3c4c([nH]c23)C(C)(C)[C@@H]2C[C@]35CCCN3C(=O)[C@@]2(C4)NC5=O)O1 [STEPHACIDIN A],14.5 µM,> 100 µM,> 100 µM,> 100 µM,> 10 µM,> 10 µM,> 100 µM,,,,,,,,,

# More lines, main results first:
MIC [2],MIC [3],MIC [4],MIC [6],SMILES,IC50 [1],IC50 [5],MIC [7],Ratio [8],growth inhibition (GI) [9],growth inhibition (GI) [2],growth inhibition (GI) [3],growth inhibition (GI) [4],growth inhibition (GI) [6],growth inhibition (GI) [7],growth inhibition (GI) [10],growth inhibition (GI) [11]
2.71 µM,10.9 µM,21.7 µM,21.7 µM,COC(=O)c1c(C)cc(Oc2cc(C)cc(O)c2)cc1O,> 10 µM,5.94 µM,21.7 µM,,,,,,,,,
100 µM,> 100 µM,46 µM,100 µM,CC(=O)Oc1cc(C)cc(Oc2cc(C)cc(O)c2)c1,,,100 µM,,,,,,,,,
> 100 µM,> 100 µM,> 100 µM,> 100 µM,CC(=O)Oc1cc(C)cc(Oc2cc(C)cc(OC(C)=O)c2)c1,,,> 100 µM,,,,,,,,,
20.8 µM,20.8 µM,10.4 µM,10.4 µM,CCCCCOc1cc(C)cc(Oc2cc(C)cc(O)c2)c1,,,10.4 µM,,,,,,,,,
> 100 µM,> 100 µM,> 100 µM,> 100 µM,CCCCCOc1cc(C)cc(Oc2cc(C)cc(OCCCCC)c2)c1,,,100 µM,,,,,,,,,
46 µM,46 µM,23 µM,100 µM,CCCOc1cc(C)cc(Oc2cc(C)cc(O)c2)c1,,,2.87 µM,,,,,,,,,
18.7 µM,> 100 µM,> 100 µM,> 100 µM,Cc1cc(O)cc(Oc2cc(C)cc(OC(=O)c3ccccc3)c2)c1,,,18.7 µM,,,,,,,,,
> 100 µM,> 100 µM,> 100 µM,> 100 µM,COc1cc(C)cc(Oc2cc(C)cc(OC)c2OC)c1O [CORDYOL D],> 10 µM,> 10 µM,> 100 µM,,,,,,,,,
25.6 µM,51.2 µM,25.6 µM,51.2 µM,COc1cc(C)cc(Oc2cc(C)cc(O)c2)c1 [CORDYOL E],> 10 µM,> 10 µM,51.2 µM,,,,,,,,,
27.2 µM,54.3 µM,100 µM,100 µM,Cc1cc(O)cc(Oc2cc(C)cc(O)c2)c1 [DIORCINOL],> 10 µM,> 10 µM,100 µM,,,,,,,,,
